Measured values from article PMC11447854 (ACS Omega, 2024).

Legend:
HeLa cells = test: cells; type: cell-based, human; conditions: for IC50: Homo sapiens, HeLa, 24 h, read-out: cell-based IC50 (HeLa, μM); for F, activity fold compared to hit compounds, F = IC50(Hit)/IC50(Lead): from HeLa IC50, hit = 6a, 7a or 8a of the same series; for activity improvement compared to gefitinib (fold): HeLa cells, IC50 versus commercial drug gefitinib
rhCOX-2 = molecular target: T1, rhCOX-2 (Homo sapiens, UniProt P35354); test: COX-2 enzyme-based activity test; type: biochemical
T1 sequence (P35354 18-604): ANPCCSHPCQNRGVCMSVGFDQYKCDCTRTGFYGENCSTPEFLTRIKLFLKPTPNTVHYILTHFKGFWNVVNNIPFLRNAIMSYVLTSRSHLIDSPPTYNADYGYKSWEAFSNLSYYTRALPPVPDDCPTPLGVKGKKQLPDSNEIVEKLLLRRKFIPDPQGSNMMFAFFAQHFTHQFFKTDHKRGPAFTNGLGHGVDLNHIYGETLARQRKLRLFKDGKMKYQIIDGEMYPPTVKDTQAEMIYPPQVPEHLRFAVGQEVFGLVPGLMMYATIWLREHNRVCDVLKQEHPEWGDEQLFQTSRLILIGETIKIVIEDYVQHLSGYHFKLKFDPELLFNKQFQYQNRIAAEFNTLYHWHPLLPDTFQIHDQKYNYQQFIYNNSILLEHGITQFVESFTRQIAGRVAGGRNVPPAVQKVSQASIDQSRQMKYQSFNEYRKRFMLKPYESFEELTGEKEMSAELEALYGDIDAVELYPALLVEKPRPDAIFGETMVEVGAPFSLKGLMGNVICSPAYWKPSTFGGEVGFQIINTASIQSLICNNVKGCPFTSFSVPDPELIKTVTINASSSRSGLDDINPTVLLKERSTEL

HEK293 cells = test: CCK8 proliferation inhibition assay, HEK293 normal cells; type: cell-based, human; conditions: for IC50: Homo sapiens, HEK293, read-out: cell-based IC50 (HEK293, μM); for SI = IC50(HEK293)/IC50(HeLa): fold selectivity for cancer cells (HeLa) over normal cells (HEK293)
Outline: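 HEK293 and HeLa cells were seeded at 5000 cells/well and grown 24 h at 37 °C, 5% CO2. They were then exposed 24 h to test compound at 1.0–10.0 mg/L in serum-free medium, alongside untreated, DMSO-solvent and gefitinib controls. After a PBS wash and 3 h with CCK8, […]. IC50 came from inhibition relative to control. SI = IC50(HEK293)/IC50(HeLa).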

SMILES | IC50 (HeLa cells) | F, activity fold compared to hit compounds, F = IC50(Hit)/IC50(Lead) (HeLa cells) | IC50 (rhCOX-2) | IC50 (HEK293 cells) | SI = IC50(HEK293)/IC50(HeLa) (HEK293 cells) | activity improvement compared to gefitinib (fold) (HeLa cells)
C/C(=N\NC(=O)C(C)c1ccc(CC(C)C)cc1)c1cc2ccccc2oc1=O (centres unmarked) [6a, (E)-2-(4-Isobutylphenyl)-N′-(1-(2-oxo-2H-chromen-3-yl)ethylidene)propanehydrazide] | 4.64 µM | 1.00 |  |  |  | 
C/C(=N\NC(=O)C(C)c1ccc(CC(C)C)cc1)c1cc2cc(F)ccc2oc1=O (centres unmarked) [6b, (E)-N′-(1-(6-Fluoro-2-oxo-2H-chromen-3-yl)ethylidene)-2-(4-isobutylphenyl)propanehydrazide] | 2.59 µM | 1.78 |  |  |  | 
C/C(=N\NC(=O)C(C)c1ccc(CC(C)C)cc1)c1cc2cc(Br)cc(Br)c2oc1=O (centres unmarked) [6c, (E)-N′-(1-(6,8-Dibromo-2-oxo-2H-chromen-3-yl)ethylidene)-2-(4-isobutylphenyl)propanehydrazide] | 0.606 µM | 7.61 | 2.67 µM | 32.2 µM | 53.18 | approximately 10 fold
C/C(=N\NC(=O)C(C)c1ccc(CC(C)C)cc1)c1cc2ccc(O)cc2oc1=O (centres unmarked) [6d, (E)-N′-(1-(7-Hydroxy-2-oxo-2H-chromen-3-yl)ethylidene)-2-(4-isobutylphenyl)propanehydrazide] | 6.65 µM | 0.69 | 1.04 µM |  |  | 
C/C(=N\NC(=O)C(C)c1ccc(CC(C)C)cc1)c1cc2cc(C)ccc2oc1=O (centres unmarked) [6e, (E)-2-(4-Isobutylphenyl)-N′-(1-(6-methyl-2-oxo-2H-chromen-3-yl)ethylidene)propanehydrazide] | 2.19 µM | 2.11 |  |  |  | 
C/C(=N\NC(=O)C(C)c1ccc(CC(C)C)cc1)c1cc2cc(Cl)cc(Cl)c2oc1=O (centres unmarked) [6f, (E)-N′-(1-(6,8-Dichloro-2-oxo-2H-chromen-3-yl)ethylidene)-2-(4-isobutylphenyl)propanehydrazide] | 4.34 µM | 1.06 | 1.51 µM |  |  | 
C/C(=N\NC(=O)C(C)c1ccc(CC(C)C)cc1)c1cc2cc(Cl)ccc2oc1=O (centres unmarked) [6g, (E)-N′-(1-(6-Chloro-2-oxo-2H-chromen-3-yl)ethylidene)-2-(4-isobutylphenyl)propanehydrazide] | 2.56 µM | 1.80 |  |  |  | 
CC(C)Cc1ccc(C(C)C(=O)NNC(=O)c2cc3ccccc3oc2=O)cc1 (centres unmarked) [7a, N′-(2-(4-Isobutylphenyl)propanoyl)-2-oxo-2H-chromene-3-carbohydrazide] | 4.61 µM | 1.00 | 2.82 µM |  |  | 
Cc1ccc2oc(=O)c(C(=O)NNC(=O)C(C)c3ccc(CC(C)C)cc3)cc2c1 (centres unmarked) [7b, N′-(2-(4-Isobutylphenyl)propanoyl)-6-methyl-2-oxo-2H-chromene-3-carbohydrazide] | 42.7 µM | 0.11 |  |  |  | 
CC(C)Cc1ccc(C(C)C(=O)NNC(=O)c2cc3ccc(O)cc3oc2=O)cc1 (centres unmarked) [7c, 7-Hydroxy-N′-(2-(4-isobutylphenyl)propanoyl)-2-oxo-2H-chromene-3-carbohydrazide] | 8.92 µM | 0.52 |  |  |  | 
CC(C)Cc1ccc(C(C)C(=O)NNC(=O)c2cc3cc(Cl)ccc3oc2=O)cc1 (centres unmarked) [7d, 6-Chloro-N′-(2-(4-isobutylphenyl)propanoyl)-2-oxo-2H-chromene-3-carbohydrazide] | 137 µM | 0.03 |  |  |  | 
CC(C)Cc1ccc(C(C)C(=O)NNC(=O)c2cc3cc(F)ccc3oc2=O)cc1 (centres unmarked) [7e, 6-Fluoro-N′-(2-(4-isobutylphenyl)propanoyl)-2-oxo-2H-chromene-3-carbohydrazide] | 3.68 µM | 1.25 | 0.294 µM |  |  | 
CC(C)Cc1ccc(C(C)C(=O)NNC(=O)c2cc3cc([N+](=O)[O-])ccc3oc2=O)cc1 (centres unmarked) [7f, N′-(2-(4-Isobutylphenyl)propanoyl)-6-nitro-2-oxo-2H-chromene-3-carbohydrazide] | 6.25 µM | 0.74 | 0.982 µM |  |  | 
CC(C)Cc1ccc(C(C)C(=O)NNC(=O)c2cc3cc(Cl)cc(Cl)c3oc2=O)cc1 (centres unmarked) [7g, 6,8-Dichloro-N′-(2-(4-isobutylphenyl)propanoyl)-2-oxo-2H-chromene-3-carbohydrazide] | 0.783 µM | 5.89 |  | 20 µM | 25.49 | approximately 10 fold
CC(C)Cc1ccc(C(C)C(=O)NNC(=O)c2cc3cc(Br)cc(Br)c3oc2=O)cc1 (centres unmarked) [7h, 6,8-Dibromo-N′-(2-(4-isobutylphenyl)propanoyl)-2-oxo-2H-chromene-3-carbohydrazide] | 0.889 µM | 5.18 |  |  |  | 
CC(C)Cc1ccc(C(C)C(=O)O)cc1 (centres unmarked) [ibuprofen, reference compound] | > 200 µM |  |  |  |  | 

Continued, in another order:

IC50 (HeLa cells) | F, activity fold compared to hit compounds, F = IC50(Hit)/IC50(Lead) (HeLa cells) | IC50 (rhCOX-2) | SMILES | IC50 (HEK293 cells) | SI = IC50(HEK293)/IC50(HeLa) (HEK293 cells) | activity improvement compared to gefitinib (fold) (HeLa cells)
4.66 µM | 1.00 |  | CC(C)Cc1ccc(C(C)c2nnc(-c3cc4ccccc4oc3=O)o2)cc1 (centres unmarked) [8a, 3-(5-(1-(4-Isobutylphenyl)ethyl)-1,3,4-oxadiazol-2-yl)-2H-chromen-2-one] |  |  | 
122 µM | 0.04 |  | CC(C)Cc1ccc(C(C)c2nnc(-c3cc4cc(F)ccc4oc3=O)o2)cc1 (centres unmarked) [8b, 6-Fluoro-3-(5-(1-(4-isobutylphenyl)ethyl)-1,3,4-oxadiazol-2-yl)-2H-chromen-2-one] |  |  | 
82.2 µM | 0.06 |  | CC(C)Cc1ccc(C(C)c2nnc(-c3cc4cc(Cl)ccc4oc3=O)o2)cc1 (centres unmarked) [8c, 6-Chloro-3-(5-(1-(4-isobutylphenyl)ethyl)-1,3,4-oxadiazol-2-yl)-2H-chromen-2-one] |  |  | 
> 200 µM |  |  | CC(C)Cc1ccc(C(C)c2nnc(-c3cc4cc(Cl)cc(Cl)c4oc3=O)o2)cc1 (centres unmarked) [8d, 6,8-Dichloro-3-(5-(1-(4-isobutylphenyl)ethyl)-1,3,4-oxadiazol-2-yl)-2H-chromen-2-one] |  |  | 
> 200 µM |  |  | CC(C)Cc1ccc(C(C)c2nnc(-c3cc4cc(Br)cc(Br)c4oc3=O)o2)cc1 (centres unmarked) [8e, 6,8-Dibromo-3-(5-(1-(4-isobutylphenyl)ethyl)-1,3,4-oxadiazol-2-yl)-2H-chromen-2-one] |  |  | 
42.3 µM | 0.11 |  | Cc1ccc2oc(=O)c(-c3nnc(C(C)c4ccc(CC(C)C)cc4)o3)cc2c1 (centres unmarked) [8f, 3-(5-(1-(4-Isobutylphenyl)ethyl)-1,3,4-oxadiazol-2-yl)-6-methyl-2H-chromen-2-one] |  |  | 
